Shown are actives, neighbours in structure and some others; about 9.6% of the full set was active somewhere.
Ba/F3 V617F tox: reduced viability of JAK2V617F-dependent Ba/F3 cells, primary screen, JAK2V617F inhibitor project, cell-based, Ba/F3 EpoR-JAK2V617F, luminescence; ATP luminescence; inhibition, % at 5.6 µM; 220,000 compounds, 1.1% hits; AID 1446, 2008;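 active = inhibition above the campaign mean plus 3 SD over all tested compounds, cut at about 24% in these data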;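 note: cytokine-independent growth of Ba/F3 cells driven by EpoR plus mutant JAK2; 0% = DMSO-treated cells and 100% = JAK inhibitor I control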
APP transl inh: inhibitors of APP translation via 5'UTR reporter, primary screen, APP 5'UTR luciferase, SH-SY5Y cells | SH-SY5Y APP 5'UTR-luciferase reporter, luminescence | inhibition, % at 2 µM | 190,000 compounds, 0.82% hits;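 active = inhibition above a set limit, derived from the sample mean plus 3 SD, cut at about 45% in these data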
L major viab: Leishmania major promastigote growth inhibition, primary screen; Leishmania major promastigotes, resazurin fluorescence viability; inhibition, % at 10 µM; 200,000 compounds, 9% hits; in the data active = inhibition above about 50%;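 note: promastigotes grown with compound for 44 hours at 28 °C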
MT stabilize HCS: microtubule stabilizers in HeLa cells, primary screen, imaging, high-content imaging; HeLa tubulin immunostaining HCS, 24 h; share of cells brighter than vehicle mean+2SD; % tubulin-high responders, % at 10 µM; 200,000 compounds, 0.83% hits; AID 2205, 2009;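 active = plate Z-score above 3 for both tubulin-high and condensed-nucleus cell shares, with cell loss under 80%, at 10 µM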;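 note: anti alpha tubulin signal scored within the nucleus-defined area of each cell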
b-catenin transl: modulators of beta-catenin nuclear translocation, primary screen, imaging, HeLa cells, immunofluorescence, high-content. nuclear translocation activity, % at 5 µM. 190,000 compounds, 0.3% hits. AID 1665, 2009;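 active = nuclear translocation activity above 50% at 5 µM, with a well cell count of 50 or more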;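 note: per-cell ratio of nuclear to cytoplasmic median beta-catenin stain intensity; plate controls were DMSO negative control for no effect and GSK-3 inhibitor IX positive control for full effect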
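Test system: human HeLa cells, endogenous beta-catenin. Times: 24 h compound exposure, 37°C. Measured by: beta-catenin immunofluorescence imaging with DAPI.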
BaF3 tox: parental Ba/F3 cell viability inhibition, counter-screen for JAK2V617F inhibitor project, murine pro-B, CellTiter-Glo luminescence; CellTiter-Glo ATP luminescence; inhibition, % at 5.6 µM; 220,000 compounds, 1.1% hits; AID 1486, 2009;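 active = inhibition above a per-campaign cutoff, the mean inhibition of all tested compounds plus 3 SD, cut at about 27% in these data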;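 note: 0% = DMSO wells and 100% = JAK Inhibitor I control wells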
* = called active by the depositor; nt = no result given.

SMILES	Ba/F3 V617F tox	APP transl inh	L major viab	MT stabilize HCS	b-catenin transl	BaF3 tox
CCOC(=O)N1CCC(N2CCN(C3CCCC3)C(CCO)C2)CC1 (configuration not stated)	0.0	-21.9	-2.8	3.8	0.6	6.0
CC1CCCCN1S(=O)(=O)c1ccc(S(=O)(=O)NCCc2ccncc2)cc1 (configuration not stated)	-2.1	-15.0	-0.5	3.2	-5.0	4.0
O=C(Nc1cccs1)Nc1c(F)c(F)c(F)c(F)c1F	42.6*	-19.0	55.1*	3.0	nt	52.0*
COc1cccc(Cn2cnc3c(NS(=O)(=O)c4ccc(Cl)cc4)c(C)c(C)cc32)c1	-4.0	25.2	50.4*	2.2	0.4	7.3
COc1cccc(/C=N/NC(=O)C(=O)Nc2ccccc2OC(F)(F)C(F)F)c1	2.4	24.5	-2.4	2.6	-1.1	3.2
N#C/C(=C\c1cccn1-c1ccccc1)C(=O)NC1CCCCC1	0.2	-6.3	3.8	30.4*	2.6	7.0
O=C1c2ccccc2C(=O)N1OCc1ccccc1[N+](=O)[O-]	-1.6	-11.3	-3.9	3.4	-0.8	5.5
CN(c1cccc(Cl)c1)S(=O)(=O)c1cccc(C(=O)Nc2nc3ccccc3[nH]2)c1	4.5	-10.8	98.7*	11.4	40.8	8.8
Cc1nc2ncccn2c1-c1csc(Nc2ccc(O)cc2)n1	82.4*	12.8	10.0	4.2	11.8	77.4*
Cc1ccc(OCC(=O)Nc2cccc(S(=O)(=O)N3CCCCC3)c2)c([N+](=O)[O-])n1	5.7	2.8	13.9	11.0	-1.5	9.8
S=C(NCc1ccco1)NCC1CCCO1 (configuration not stated)	-1.1	7.3	-2.9	1.4	0.4	6.8
O=C(CN1C(=O)/C(=C\c2ccccc2Cl)Oc2ccccc21)NCc1cccnc1	3.3	-8.0	2.5	1.4	-0.3	1.2
Cc1onc(-c2ccccc2)c1CNS(=O)(=O)c1ccccc1[N+](=O)[O-]	-0.1	nt	nt	nt	-5.0	0.9
CCOC(=O)c1nnn(-c2nc(N(C)C)nc(N(C)C)n2)c1C	1.6	-16.7	0.3	1.8	-0.9	3.4
CCOC(=O)N1CCC(N2Cc3cccc(C(=O)NCc4ccccc4OC)c3C2=O)CC1	6.2	-12.5	6.6	1.9	-2.1	4.6
COc1cccc(/C=N/Nc2ncnc3c2[nH]c2ccc(C)cc23)c1OC	0.6	nt	nt	nt	-0.6	-1.4
CC(C)NC(=O)c1ccccc1NC(=O)/C=C/c1cccc([N+](=O)[O-])c1	0.3	28.9	29.2	1.7	-1.3	5.6
CCCCOc1ccc(CC(=O)NO)cc1	-1.0	-6.3	-9.2	3.5	-2.6	1.8
CCCN(CCC)S(=O)(=O)c1ccc(NC(=O)Cc2cccs2)cc1	1.9	1.8	36.9	1.9	1.2	8.5
COc1cnc(-c2ccccn2)nc1N(C)C	-2.4	33.8	100.0*	3.1	1.7	0.7
CC(CCc1ccccc1)NC(=O)CN1CCN(c2ccccc2)CC1 (configuration not stated)	1.3	-7.7	6.8	1.6	-0.6	5.2
Cc1nn(-c2ccccc2)c(N2CCCC2)c1/C=C1\N=C(c2ccc(OC(C)C)cc2)OC1=O	-3.4	-2.2	-3.8	4.2	-1.1	-0.3
CN(C)/C=C1/NC(=S)NC1=O	-5.4	-0.9	-2.9	3.6	0.0	-7.1
CCOC(=O)c1cc2c(ccn2C)n1CC(=O)N(Cc1ccccc1)c1ccccc1	3.7	-19.0	97.5*	1.0	-3.4	6.1
O=C(CCl)c1ccc2c(c1)CCN2C(=O)C1CC1	0.3	-4.5	100.5*	1.3	1.0	6.4
SMILES	Ba/F3 V617F tox	APP transl inh	L major viab	MT stabilize HCS	b-catenin transl	BaF3 tox
CCOC(=O)c1c(-n2c(C)cc(C=O)c2C)sc2c1CCCC2	0.5	7.8	96.0*	2.6	1.7	-0.2
CC(=O)N1CCN(Cc2nc(C(c3ccccc3)c3ccccc3)no2)CC1	-0.1	-5.0	-0.6	2.4	2.0	5.8
COc1ccc(OC)c(C2CC(=O)c3c([nH]c(C(=O)OCC4CCCO4)c3C)C2)c1 (configuration not stated)	-1.2	2.5	14.8	30.5*	-1.8	3.4
Cc1c(Cl)ccc2c(C(=O)NC(C)c3ccncc3)cc(-c3ccncc3)nc12 (configuration not stated)	0.0	-9.1	39.5	3.4	0.3	6.9
COc1ccc(COc2cc(-c3cccc(OC)c3)nc3ccc(NC(=O)c4ccc(OC)cc4)cc23)cc1	77.9*	56.3*	96.8*	27.4	nt	52.8*
O=C(O)c1ccn2c(C(=O)c3ccc(Cl)cc3)c(-c3ccccc3)cc2c1	-4.9	nt	nt	nt	1.6	-2.4
Cc1ccc(NC(=O)[C@@H](NC(=O)c2cccc(S(=O)(=O)N3CCOCC3)c2)C(C)C)cc1C	1.2	-12.8	76.1*	3.3	nt	6.9
C=CCn1c(SCc2c(C)noc2C)nc2cc(C(=O)O)ccc2c1=O	-2.5	2.6	-1.2	35.5*	nt	6.4
Cc1cc(C(=O)N/N=C/c2ccc3c(c2)OCO3)c2ccccc2n1	56.0*	nt	nt	nt	1.5	52.2*
Cn1c(=O)c(=O)n(C)c2cc([N+](=O)[O-])c([N+](=O)[O-])cc21	0.7	13.1	80.0*	1.7	-1.2	2.3
Nc1ccc(C2=Nc3cccc4cccc(c34)N2)cc1	0.0	1.2	23.3	5.9	nt	7.9
COc1ccc(C(c2nnnn2C2CCCC2)N2CCN(C3CCCC3)CC2)cc1OC (configuration not stated)	6.2	8.7	83.2*	4.4	-2.4	3.1
CCOC(=O)c1[nH]c(C)c(C(=O)Nc2ccccc2C)c1C	71.0*	84.2*	-0.2	30.6*	43.0	66.5*
CCOc1ccc(NC(=S)N2CCN(C/C=C/c3ccccc3)CC2)cc1	-2.0	-7.5	89.5*	3.5	-1.0	1.1
Cc1ccccc1C(=O)NC(=S)Nc1ccc(Cc2ccncc2)cc1	-4.6	-19.5	53.1*	1.7	1.1	-0.7
CS(=O)(=O)N(CC(=O)NCc1ccco1)c1ccccc1Cl	-2.7	4.7	-3.0	0.6	5.3	1.2
CN(Cc1ccccc1)CC(O)COc1ccc(CNCCc2cccnc2)cc1 (configuration not stated)	2.0	-7.4	82.8*	2.1	0.1	6.8
N#Cc1cc2ccc(N3CCOCC3)cc2cc1C#N	1.1	-10.7	98.8*	5.8	1.1	7.2
Cc1c([N+](=O)[O-])cc(C(=O)Nc2ccc(Cc3ccncc3)cc2)cc1[N+](=O)[O-]	-6.7	15.1	98.5*	2.4	1.5	4.7
Cc1ccc(-c2cnc3n2CCCCC3)cc1	-0.4	-3.6	-1.9	3.0	-3.2	2.7
CCN(CC)CCCN=Cc1c(O)n(-c2ccccc2C)c(=O)c2ccccc12	-1.0	nt	nt	nt	1.0	0.5
COc1cccc(Nc2nc(NCCO)c3ccccc3n2)c1	-1.3	15.8	100.5*	1.5	7.3	4.2
CCOC(=O)c1ccc(NC(=O)CCC(=O)OC)cc1	-0.4	-2.9	-6.7	5.2	-1.7	-1.5

Compound activity as filed in PubChem BioAssay.
